For data set [1], the target named is T1, Sodium/glucose cotransporter 2 (Homo sapiens, UniProt P31639).
T1 sequence (P31639 whole entry): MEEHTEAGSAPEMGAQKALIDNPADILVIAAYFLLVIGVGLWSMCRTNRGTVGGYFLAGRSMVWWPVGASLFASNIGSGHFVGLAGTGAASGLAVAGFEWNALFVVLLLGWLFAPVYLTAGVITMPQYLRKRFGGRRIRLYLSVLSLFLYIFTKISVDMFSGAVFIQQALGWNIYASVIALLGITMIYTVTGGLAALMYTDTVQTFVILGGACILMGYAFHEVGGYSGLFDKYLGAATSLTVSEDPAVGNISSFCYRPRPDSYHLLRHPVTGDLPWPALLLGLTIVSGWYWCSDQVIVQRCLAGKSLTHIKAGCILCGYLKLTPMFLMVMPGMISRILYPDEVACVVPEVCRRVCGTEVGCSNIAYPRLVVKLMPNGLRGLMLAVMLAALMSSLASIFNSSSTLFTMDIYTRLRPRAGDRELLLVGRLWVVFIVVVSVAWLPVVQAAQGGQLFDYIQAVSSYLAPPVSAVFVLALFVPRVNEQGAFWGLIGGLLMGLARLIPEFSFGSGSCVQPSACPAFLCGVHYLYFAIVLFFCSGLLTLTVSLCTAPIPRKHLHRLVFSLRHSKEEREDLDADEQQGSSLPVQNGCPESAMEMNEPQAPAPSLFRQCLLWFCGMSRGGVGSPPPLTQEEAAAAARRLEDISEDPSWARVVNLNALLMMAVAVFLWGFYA
The data set is described as follows: Inhibition of human SGLT2 expressed in CHO cells assessed as inhibition of [14C]AMG accumulation. It is filed as cell-based. The essentials: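 Radiolabeled α-methyl-D-glucopyranoside accumulation in Chinese hamster ovary cells stably expressing human or rat SGLT2. EC50 is taken as inhibition of that uptake. The assay was run in protein-free buffer, and n is given per value.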

The target of data set [2] is T2, Solute carrier family 2, facilitated glucose transporter member 1 (Homo sapiens) (UniProt P11166).
T2 sequence (whole entry): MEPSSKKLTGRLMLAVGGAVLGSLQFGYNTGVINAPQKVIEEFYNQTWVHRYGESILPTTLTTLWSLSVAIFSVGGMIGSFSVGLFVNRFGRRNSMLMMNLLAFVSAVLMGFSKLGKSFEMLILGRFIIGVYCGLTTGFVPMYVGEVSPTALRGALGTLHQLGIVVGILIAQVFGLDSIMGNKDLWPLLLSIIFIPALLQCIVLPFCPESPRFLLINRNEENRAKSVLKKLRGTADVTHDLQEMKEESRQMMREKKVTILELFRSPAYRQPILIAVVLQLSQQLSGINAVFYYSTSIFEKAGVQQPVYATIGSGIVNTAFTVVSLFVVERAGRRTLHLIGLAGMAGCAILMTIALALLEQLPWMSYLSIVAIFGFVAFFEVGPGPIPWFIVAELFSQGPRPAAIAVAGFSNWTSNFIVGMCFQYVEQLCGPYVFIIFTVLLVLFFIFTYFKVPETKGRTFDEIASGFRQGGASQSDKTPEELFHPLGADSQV
As to conditions: 20 uM.

Data set [3] in a line: Oral bioavailability in rat. As to conditions: in vivo.
Data set [4] in a line: Fraction unbound in rat serum at 10 uM.
A further data set is described as follows: in vivo. As to conditions: rat, po, 1 mg/kg.
The target of data set [5] is T3, Sodium/glucose cotransporter 2 (Rattus norvegicus, UniProt P53792).
T3 sequence (P53792 whole entry): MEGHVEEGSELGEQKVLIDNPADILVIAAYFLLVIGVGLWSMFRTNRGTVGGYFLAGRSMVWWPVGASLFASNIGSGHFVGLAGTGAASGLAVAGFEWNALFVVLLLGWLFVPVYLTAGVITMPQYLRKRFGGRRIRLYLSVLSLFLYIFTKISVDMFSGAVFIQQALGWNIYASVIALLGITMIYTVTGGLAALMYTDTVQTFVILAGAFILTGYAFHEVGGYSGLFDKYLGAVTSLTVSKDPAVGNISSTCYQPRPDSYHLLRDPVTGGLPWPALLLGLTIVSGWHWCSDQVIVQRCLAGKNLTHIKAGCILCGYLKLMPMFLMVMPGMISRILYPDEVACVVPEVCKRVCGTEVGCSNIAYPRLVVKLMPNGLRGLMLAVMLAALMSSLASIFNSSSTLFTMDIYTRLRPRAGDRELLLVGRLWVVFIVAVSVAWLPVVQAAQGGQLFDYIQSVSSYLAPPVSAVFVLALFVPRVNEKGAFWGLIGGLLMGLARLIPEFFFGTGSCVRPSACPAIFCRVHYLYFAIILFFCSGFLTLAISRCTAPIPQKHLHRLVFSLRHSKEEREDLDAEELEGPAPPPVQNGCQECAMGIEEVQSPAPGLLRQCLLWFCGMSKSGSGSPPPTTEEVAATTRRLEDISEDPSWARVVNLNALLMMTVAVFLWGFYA
The data set is described as follows: Inhibition of rat SGLT2 expressed in CHO cells assessed as inhibition of [14C]AMG accumulation.

A short description of data set [6]: Elimination half life in intra arterially dosed rat. The note with it: in vivo.
The nature of data set [7]: Permeability across human Caco-2 cells. Background: Caco-2 cells form a polarised layer with tight junctions and transporters.
A short description of data set [8]: Elimination half life in intra arterially dosed dog. As to conditions: in vivo.
Data set [9] is described as follows: Clearance in rat at 1 mg/kg, po after 1.7 hrs. As to conditions: in vivo.
Data set [10] can be described thus: Volume of distribution at steady state in rat. As to conditions: in vivo.
Data set [11] addresses T4, Solute carrier family 2, facilitated glucose transporter member 4 (Homo sapiens) (UniProt P14672).
T4 sequence (whole entry): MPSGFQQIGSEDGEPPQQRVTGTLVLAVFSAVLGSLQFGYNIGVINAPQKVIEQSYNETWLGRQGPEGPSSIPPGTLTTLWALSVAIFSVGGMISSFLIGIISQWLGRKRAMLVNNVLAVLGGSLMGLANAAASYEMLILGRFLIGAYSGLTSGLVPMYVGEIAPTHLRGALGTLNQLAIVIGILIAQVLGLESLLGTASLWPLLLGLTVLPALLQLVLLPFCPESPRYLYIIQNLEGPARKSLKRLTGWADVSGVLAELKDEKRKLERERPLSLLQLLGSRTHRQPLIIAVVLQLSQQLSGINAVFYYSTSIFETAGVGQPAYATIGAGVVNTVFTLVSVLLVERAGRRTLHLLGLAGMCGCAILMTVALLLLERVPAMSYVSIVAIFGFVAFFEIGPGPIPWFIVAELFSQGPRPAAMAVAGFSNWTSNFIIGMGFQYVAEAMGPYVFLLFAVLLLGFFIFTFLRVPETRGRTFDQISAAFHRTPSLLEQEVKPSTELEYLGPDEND
As to conditions: 20 uM.

The nature of data set [12]: Fraction unbound in human serum at 10 uM.
The nature of data set [13]: Elimination half life in intra arterially dosed monkey. The note with it: rhesus monkey, in vivo.

The term EC50 denotes the concentration needed to bring the measured effect to its halfway point. For `Cc1cc(O)c(C(=O)CCc2ccc3occc3c2)c(O[C@@H]2O[C@H](CO)[C@@H](O)[C@H](O)[C@H]2O)c1`, the EC50 in data set [1] was 6.6 nM.
Take `CCNC(=O)c1c(O)c(Cc2ccc(OC)cc2)cc([C@@H]2O[C@H](CO)[C@@H](O)[C@H](O)[C@H]2O)c1O`: the concentration for a half-maximal effect (EC50) in [1] came out at 1300 nM.
Usually inhibition stands for the change of the read-out against control, counted positive when it falls. What is called bioavailability is dose-corrected exposure relative to a reference, in per cent. As usually defined, the fraction unbound is free concentration divided by total concentration. What is called Cmax is the peak of the concentration-time curve. For orientation: half-life means the time needed for the level to fall by half in the phase considered. What is called Papp is a coefficient for how fast a substance crosses the barrier. In general, CL/F refers to the apparent clearance, not corrected for the fraction that reaches the circulation. What is called Vd is the apparent volume that relates the amount in the body to the concentration in plasma or blood. As to `CCOc1ccc(Cc2cc([C@@H]3O[C@H](CO)[C@@H](O)[C@H](O)[C@H]3O)ccc2Cl)cc1` [DAPAGLIFLOZIN], the inhibition in data set [2] and in [11] was 8% in each case. This compound also came in with a bioavailability in [3] of 84%. The results for the fraction unbound at 10 µM in [4] and in data set [12] were 0.03 and 0.04, respectively. In “in vivo”, this compound yielded a peak concentration (Cmax) at 1.7 h of 600 ng/mL. In data set [5], the EC50 came out at 3 nM. The results for the half-life in data set [6], in [8] and in data set [13] were 4.6 h, 7.4 h and 3 h, respectively. The Papp in data set [7] was greater than 15 ×10⁻⁶ cm/s. The same compound showed an apparent clearance (CL/F) at 1.7 h in [9] of 4.8 mL/min/kg. Moreover, in data set [10], the distribution volume (Vd) worked out at 1.6 L/kg.
`COc1ccc(Cc2ccccc2O[C@@H]2O[C@H](CO)[C@@H](O)[C@H](O)[C@H]2O)cc1` [SERGLIFLOZIN A]: the EC50 in data set [1] worked out at 9.2 nM.

The values are drawn from ChEMBL document CHEMBL1142359 (J Med Chem, 2008).
